Reference: ChEMBL document CHEMBL1127345, “Synthesis, binding properties, and 18F labeling of fluorocarazolol, a high-affinity beta-adrenergic receptor antagonist” (J Med Chem, 1994)

Experiments:
Mus musculus [1] = experiment: The in vivo tissue distribution of mouse blood with Propranolol administration after 40 min, value was fractional dose per fractional body weight of the organ; type: ADME, organism-based
In short: (§1)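 Male CF-1 mice (25–30 g), anesthetised with 2 mg sodium pentobarbital ip 30 min before tracer. Where blocked, propranolol iv via tail vein (0.1 mL of […]; […]) about 30 min before tracer. Tracer given by tail vein, 0.1 mL at 1–2 mCi/mL. Mice killed by cervical dislocation at set times, organs weighed and counted. %ID/g × body weight/100 gives unitless uptake. Heart, brain, blood, lung, kidney, liver and bone n=5; average ± SD.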

Mus musculus [2] = experiment: The in vivo tissue distribution of mouse bone with Propranolol administration after 60 min, value was fractional dose per fractional body weight of the organ; type: ADME, organism-based, Bone element; conditions: 1 h; in short: as §1
Mus musculus [3] = experiment: The in vivo tissue distribution of mouse heart with Propranolol administration after 40 min, value was fractional dose per fractional body weight of the organ; type: ADME, organism-based; in short: as §1
Mus musculus [4] = experiment: The in vivo tissue distribution of mouse lung without Propranolol preadministration in 10 min, value was fractional dose per fractional body weight of the organ
Mus musculus [5] = experiment: The in vivo tissue distribution of mouse liver with Propranolol administration after 20 min, value was fractional dose per fractional body weight of the organ; type: ADME, organism-based
In short: (§2)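 Male CF-1 mice (25–30 g), given 2 mg sodium pentobarbital ip 30 min before tracer. Blocked groups received propranolol iv by tail vein, 0.1 mL of 1 mg/mL. About 30 min later, 0.1 mL of [18F]tracer (1–2 mCi/mL) was injected by tail vein. Mice were killed by cervical dislocation at set times, and organs were weighed and counted. Uptake is %ID/g × body weight/100, average ± SD; n=5 for heart, brain, blood, lung, kidney, liver and bone.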

Mus musculus [6] = experiment: The in vivo tissue distribution of mouse blood without Propranolol preadministration in 180 min, value was fractional dose per fractional body weight of the organ; conditions: 3 h
Mus musculus [7] = experiment: The in vivo tissue distribution of mouse brain with Propranolol administration after 60 min, value was fractional dose per fractional body weight of the organ; type: ADME, organism-based; conditions: 1 h; in short: as §1
Mus musculus [8] = experiment: The in vivo tissue distribution of mouse heart with Propranolol administration after 20 min, value was fractional dose per fractional body weight of the organ; type: ADME, organism-based; in short: as §1
Mus musculus [9] = experiment: The in vivo tissue distribution of mouse lung with Propranolol administration after 120 min, value was fractional dose per fractional body weight of the organ; type: ADME, organism-based; conditions: 2 h
In short: (§3)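 Male CF-1 mice (25–30 g) anaesthetised with 2 mg sodium pentobarbital ip; blocked group given 0.1 mL of […] propranolol iv via tail vein (200 μg, 6.6 mg/kg), tracer 30 min later. 0.1 mL of 1–2 mCi/mL [18F]-labelled enantiomer iv via tail vein; killed by cervical dislocation, organs weighed and counted against weighed standards. %ID/g × body weight/100 gives unitless uptake; five mice per point (heart, blood, lung, kidney, liver, bone); mean ± SD.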

Mus musculus [10] = experiment: The in vivo tissue distribution of mouse lung with Propranolol administration after 90 min, value was fractional dose per fractional body weight of the organ; type: ADME, organism-based; conditions: 1.5 h; in short: as §3
Mus musculus [11] = experiment: The in vivo tissue distribution of mouse bone with Propranolol administration after 90 min, value was fractional dose per fractional body weight of the organ; type: ADME, organism-based, Bone element; conditions: 1.5 h; in short: as §1
Mus musculus [12] = experiment: The in vivo tissue distribution of mouse brain with Propranolol administration after 20 min, value was fractional dose per fractional body weight of the organ; type: ADME, organism-based; in short: as §1
Mus musculus [13] = experiment: The in vivo tissue distribution of mouse liver with Propranolol administration after 180 min, value was fractional dose per fractional body weight of the organ; type: ADME, organism-based; conditions: 3 h; in short: as §3
Mus musculus [14] = experiment: The in vivo tissue distribution of mouse lung with Propranolol administration after 20 min, value was fractional dose per fractional body weight of the organ; type: ADME, organism-based; in short: as §2
Mus musculus [15] = experiment: The in vivo tissue distribution of mouse liver with Propranolol administration after 60 min, value was fractional dose per fractional body weight of the organ; type: ADME, organism-based; conditions: 1 h; in short: as §3
Mus musculus [16] = experiment: The in vivo tissue distribution of mouse heart with Propranolol administration after 180 min, value was fractional dose per fractional body weight of the organ; type: ADME, organism-based; conditions: 3 h; in short: as §2
Mus musculus [17] = experiment: The in vivo tissue distribution of mouse lung without Propranolol preadministration in 90 min, value was fractional dose per fractional body weight of the organ; conditions: 1.5 h
Mus musculus [18] = experiment: The in vivo tissue distribution of mouse kidney with Propranolol administration after 40 min, value was fractional dose per fractional body weight of the organ; type: ADME, organism-based; in short: as §2
Mus musculus [19] = experiment: The in vivo tissue distribution of mouse brain with Propranolol administration after 90 min, value was fractional dose per fractional body weight of the organ; type: ADME, organism-based; conditions: 1.5 h; in short: as §1
Mus musculus [20] = experiment: The in vivo tissue distribution of mouse lung with Propranolol administration after 180 min, value was fractional dose per fractional body weight of the organ; type: ADME, organism-based; conditions: 3 h; in short: as §1
Mus musculus [21] = experiment: The in vivo tissue distribution of mouse bone without Propranolol preadministration in 10 min, value was fractional dose per fractional body weight of the organ
Mus musculus [22] = experiment: The in vivo tissue distribution of mouse liver without Propranolol preadministration in 40 min, value was fractional dose per fractional body weight of the organ
Mus musculus [23] = experiment: The in vivo tissue distribution of mouse kidney with Propranolol administration after 180 min, value was fractional dose per fractional body weight of the organ; type: ADME, organism-based; conditions: 3 h; in short: as §1
Mus musculus [24] = experiment: The in vivo tissue distribution of mouse kidney without Propranolol preadministration in 40 min, value was fractional dose per fractional body weight of the organ
Mus musculus [25] = experiment: The in vivo tissue distribution of mouse kidney with Propranolol administration after 60 min, value was fractional dose per fractional body weight of the organ; type: ADME, organism-based; conditions: 1 h; in short: as §3
Mus musculus [26] = experiment: The in vivo tissue distribution of mouse bone without Propranolol preadministration in 120 min, value was fractional dose per fractional body weight of the organ; conditions: 2 h
Mus musculus [27] = experiment: The in vivo tissue distribution of mouse bone with Propranolol administration after 120 min, value was fractional dose per fractional body weight of the organ; type: ADME, organism-based, Bone element; conditions: 2 h; in short: as §2
Mus musculus [28] = experiment: The in vivo tissue distribution of mouse brain with Propranolol administration after 180 min, value was fractional dose per fractional body weight of the organ; type: ADME, organism-based; conditions: 3 h; in short: as §2
Mus musculus [29] = experiment: The in vivo tissue distribution of mouse brain without Propranolol preadministration in 120 min, value was fractional dose per fractional body weight of the organ; conditions: 2 h
Mus musculus [30] = experiment: The in vivo tissue distribution of mouse blood with Propranolol preadministration in 120 min, value was fractional dose per fractional body weight of the organ; type: ADME, organism-based; conditions: 2 h; in short: as §3
Mus musculus [31] = experiment: The in vivo tissue distribution of mouse lung with Propranolol administration after 10 min, value was fractional dose per fractional body weight of the organ; type: ADME, organism-based; in short: as §2
Mus musculus [32] = experiment: The in vivo tissue distribution of mouse heart without Propranolol preadministration in 20 min, value was fractional dose per fractional body weight of the organ
Mus musculus [33] = experiment: The in vivo tissue distribution of mouse blood without Propranolol preadministration in 60 min, value was fractional dose per fractional body weight of the organ; conditions: 1 h
Mus musculus [34] = experiment: The in vivo tissue distribution of mouse brain with Propranolol preadministration in 90 min, value was fractional dose per fractional body weight of the organ; type: ADME, organism-based; conditions: 1.5 h; in short: as §1

Row | SMILES | Dose/organ (Mus musculus [1]) | Dose/organ (Mus musculus [2]) | Dose/organ (Mus musculus [3]) | Dose/organ (Mus musculus [4]) | Dose/organ (Mus musculus [5]) | Dose/organ (Mus musculus [6]) | Dose/organ (Mus musculus [7]) | Dose/organ (Mus musculus [8]) | Dose/organ (Mus musculus [9]) | Dose/organ (Mus musculus [10]) | Dose/organ (Mus musculus [11]) | Dose/organ (Mus musculus [12]) | Dose/organ (Mus musculus [13]) | Dose/organ (Mus musculus [14]) | Dose/organ (Mus musculus [15]) | Dose/organ (Mus musculus [16]) | Dose/organ (Mus musculus [17]) | Dose/organ (Mus musculus [18]) | Dose/organ (Mus musculus [19]) | Dose/organ (Mus musculus [20]) | further results
1 | CC(C[18F])NC[C@@H](O)COc1cccc2[nH]c3ccccc3c12 (stereo partly drawn) | 0.57 | 1.15 | 0.73 | 8.13 | 3 | 0.17 | 0.62 | 0.85 | 0.45 | 1.03 | 1.57 | 1.22 | 0.5 | 3.87 | 1.61 | 0.1 | 1.55 | 2.7 | 0.42 | 0.26 | Dose/organ (Mus musculus [21]): 0.67; Dose/organ (Mus musculus [22]): 3; Dose/organ (Mus musculus [23]): 0.33; Dose/organ (Mus musculus [24]): 3.3; Dose/organ (Mus musculus [25]): 1.67; Dose/organ (Mus musculus [26]): 0.78; Dose/organ (Mus musculus [27]): 1.98; Dose/organ (Mus musculus [28]): 0.06; Dose/organ (Mus musculus [29]): 0.2; Dose/organ (Mus musculus [30]): 0.24; Dose/organ (Mus musculus [31]): 5.23; Dose/organ (Mus musculus [32]): 0.81; Dose/organ (Mus musculus [33]): 0.42; Dose/organ (Mus musculus [34]): 0.35
2 | CC(C[18F])NC[C@H](O)COc1cccc2[nH]c3ccccc3c12 (stereo partly drawn) | 0.35 | 1.1 | 0.51 | 6.4 | 1.85 | 0.43 | 0.25 | 0.63 | 0.52 | 1.06 | 0.72 | 0.78 | 0.59 | 3.26 | 1.17 | 0.15 | 5.88 | 1.64 | 0.38 | 0.72 | Dose/organ (Mus musculus [21]): 0.65; Dose/organ (Mus musculus [22]): 1.7; Dose/organ (Mus musculus [23]): 0.35; Dose/organ (Mus musculus [24]): 2.01; Dose/organ (Mus musculus [25]): 1.28; Dose/organ (Mus musculus [26]): 1.08; Dose/organ (Mus musculus [27]): 1.42; Dose/organ (Mus musculus [28]): 0.09; Dose/organ (Mus musculus [29]): 0.64; Dose/organ (Mus musculus [30]): 0.52; Dose/organ (Mus musculus [31]): 5; Dose/organ (Mus musculus [32]): 0.91; Dose/organ (Mus musculus [33]): 0.6; Dose/organ (Mus musculus [34]): 0.8
